We go through one substance from publication PMC8052682 (Chemical communications (Cambridge, England), 2021).

For one assay, the system named is integrin. Conditions: ref [3], [20]; cited from earlier work.
The test system of assay [1] is MDA-MB-231 breast carcinoma cells. In words: Wound-healing. Format: cell-based. The conditions noted are these: wound-healing assay, 20-hour time span, six biological replicates. The procedure, abridged:
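Scratch-wound migration of MDA-MB-231 breast carcinoma cells followed over 20 h with test compounds (a glycopeptide, a peptide, or heparin) at several concentrations. Migration was scored as relative migration, and the concentration giving maximal inhibition of migration was noted.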

For heparin, the “integrin binding relative to heparan sulfate (in words)” value in the assay on integrin is given as “binds more tightly with integrin than heparan sulfate”. The “concentration at which maximal inhibitory effect on migration is reached” value in assay [1] came out at 6 µM.
